What all share (assay type): cell-based
The target in assay [1] is Histone-lysine N-methyltransferase EZH2 (Mus musculus) (UniProt Q61188). Nature of the assay: Inhibition of EZH2 in mouse B16-F1 migrating cells assessed as fold change in H3K27me3-dependent regulated Id1-mRNA expression at 3 uM measured by […] analysis relative to control cells. In a few lines:
(§1)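 Confluent B16-F1 cells on fibronectin-coated plates were scratched at multiple sites, washed once with DMEM and left to migrate 3 h in growth medium (37 °C, 7% CO2); unscratched cells served as control. GSK343 (3 µM) was added 3 h before lysis. Poly A mRNA was sequenced (RNA-seq), with 5 replicates for untreated and 3 for treated cells. Differential expression was called by linear model with batch correction, at FDR <0.05 and fold change ≥1.3.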

For assay [2] the target is unchanged. The assay is described as follows: Inhibition of EZH2 in mouse B16-F1 migrating cells assessed as fold change in H3K27me3-buffered regulated Snhg5-mRNA expression at 3 uM measured by […] analysis relative to control cells. In outline: as §1
The target is the same in assay [3]. The assay is described as follows: Inhibition of EZH2 in mouse B16-F1 migrating cells assessed as fold change in H3K27me3-independent regulated Eva1a-mRNA expression at 3 uM measured by ChIP-seq analysis relative to control cells. In outline:
as §1

Assay [4] shares this target. Nature of the assay: Inhibition of EZH2 in mouse B16-F1 migrating cells assessed as fold change in H3K27me3-buffered regulated Gatd1-mRNA expression at 3 uM measured by ChIP-seq analysis relative to control cells. In a few lines: (§2)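 Confluent B16-F1 cells on fibronectin-coated plates, cultured at 37 °C and 7% CO2, were scratched at multiple sites to induce migration. They were then held 3 h in growth medium containing 3 µM GSK343, with the inhibitor added 3 h before lysis. Unscratched cells served as controls. Poly A mRNA was analysed by RNA-seq (n=3 GSK343, n=5 controls). Linear models removed batch effects, and buffered genes were those altered only under GSK343 (FDR <0.05, fold change >1.3).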

For assay [5] the target is unchanged. Nature of the assay: Inhibition of EZH2 in mouse B16-F1 migrating cells assessed as fold change in H3K27me3-buffered regulated Itpk1-mRNA expression at 3 uM measured by […] analysis relative to control cells. In outline:
as §2

The target is the same in assay [6]. Nature of the assay: Inhibition of EZH2 in mouse B16-F1 migrating cells assessed as fold change in H3K27me3-independent regulated Coq10b-mRNA expression at 3 uM measured by […] analysis relative to control cells. In outline: as §1
For assay [7] the target is unchanged. Nature of the assay: Inhibition of EZH2 in mouse B16-F1 migrating cells assessed as fold change in H3K27me3-buffered regulated Mpp7-mRNA expression at 3 uM measured by […] analysis relative to control cells. In outline: as §2
Assay [8] shares this target. Nature of the assay: Inhibition of EZH2 in mouse B16-F1 migrating cells assessed as fold change in H3K27me3-buffered regulated Ndufv3-mRNA expression at 3 uM measured by […] analysis relative to control cells. In outline:
as §2

The target is the same in assay [9]. Nature of the assay: Inhibition of EZH2 in mouse B16-F1 migrating cells assessed as fold change in H3K27me3-independent regulated Csrnp1-mRNA expression at 3 uM measured by […] analysis relative to control cells. In a few lines:
as §1

Assay [10] shares this target. Nature of the assay: Inhibition of EZH2 in mouse B16-F1 migrating cells assessed as fold change in H3K27me3-buffered regulated Slc39a14-mRNA expression at 3 uM measured by […] analysis relative to control cells. In a few lines:
as §1

For assay [11] the target is unchanged. Nature of the assay: Inhibition of EZH2 in mouse B16-F1 migrating cells assessed as fold change in H3K27me3-independent regulated Ltbp1-mRNA expression at 3 uM measured by […] analysis relative to control cells. In outline: as §1
Assay [12] has the same target. The assay is described as follows: Inhibition of EZH2 in mouse B16-F1 migrating cells assessed as fold change in H3K27me3-buffered regulated Sltm-mRNA expression at 3 uM measured by ChIP-seq analysis relative to control cells. In a few lines:
as §1

The target is the same in assay [13]. The assay is described as follows: Inhibition of EZH2 in mouse B16-F1 migrating cells assessed as fold change in H3K27me3-dependent regulated Cxxc5-mRNA expression at 3 uM measured by […] analysis relative to control cells. In outline: as §1
The target is the same in assay [14]. Nature of the assay: Inhibition of EZH2 in mouse B16-F1 migrating cells assessed as fold change in H3K27me3-buffered regulated Synm-mRNA expression at 3 uM measured by […] analysis relative to control cells. In a few lines: as §1
Assay [15] shares this target. The assay is described as follows: Inhibition of EZH2 in mouse B16-F1 migrating cells assessed as fold change in H3K27me3-buffered regulated Cntrob-mRNA expression at 3 uM measured by […] analysis relative to control cells. In a few lines:
as §2

The target is the same in assay [16]. Nature of the assay: Inhibition of EZH2 in mouse B16-F1 migrating cells assessed as fold change in H3K27me3-independent regulated Fosl2-mRNA expression at 3 uM measured by […] analysis relative to control cells. In a few lines:
as §1

For assay [17], the target named is T1, RNA polymerase II (Mus musculus) (UniProt P08775+Q8CFI7+P97760+A0A3Q4L2S8+Q80UW8+P61219+P62488+Q923G2+P60898+O08740+Q63871+P62876). Nature of the assay: Inhibition of RNA polymerase II in mouse B16-F1 migrating cells assessed as fold change in Slc27a3-RNA stability at 0.1 mM measured by […] analysis relative to control cells.
The target in assay [18] is T1, RNA polymerase II (Mus musculus). The assay is described as follows: Inhibition of RNA polymerase II in mouse B16-F1 migrating cells assessed as fold change in Chd1-RNA stability at 0.1 mM measured by ChIP-seq analysis relative to control cells.
Assay [19] shares this target. Nature of the assay: Inhibition of RNA polymerase II in mouse B16-F1 migrating cells assessed as fold change in Brd2-RNA stability at 0.1 mM measured by […] analysis relative to control cells.
Assay [20] shares this target. The assay is described as follows: Inhibition of RNA polymerase II in mouse B16-F1 migrating cells assessed as fold change in Eif2s3x-RNA stability at 0.1 mM measured by […] analysis relative to control cells. In a few lines:
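Mouse B16-F1 melanoma cells grown to confluence on fibronectin in DMEM/10% FCS at 37 °C, 7% CO2. Migration induced by multiple scratches and 3 h incubation; unscratched controls. DRB 0.1 mM added 3 h before lysis. RNA from poly A-selected mRNA was sequenced (RNA-seq, three replicates per DRB group). Fold change computed for DRB-treated migrating vs DRB-treated control cells; cutoffs fold change >1.3, FDR <0.05.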

For assay [21] the target is unchanged. Nature of the assay: Inhibition of RNA polymerase II in mouse B16-F1 migrating cells assessed as fold change in Zcchc10-RNA stability at 0.1 mM measured by […] analysis relative to control cells.
For assay [22] the target is unchanged. Nature of the assay: Inhibition of RNA polymerase II in mouse B16-F1 migrating cells assessed as fold change in Mex3c-RNA stability at 0.1 mM measured by ChIP-seq analysis relative to control cells.
For assay [23] the target is unchanged. The assay is described as follows: Inhibition of RNA polymerase II in mouse B16-F1 migrating cells assessed as fold change in Mtch1-RNA stability at 0.1 mM measured by ChIP-seq analysis relative to control cells.
The target is the same in assay [24]. The assay is described as follows: Inhibition of RNA polymerase II in mouse B16-F1 migrating cells assessed as fold change in Adam17-RNA stability at 0.1 mM measured by […] analysis relative to control cells.

Chain of Histone-lysine N-methyltransferase EZH2 (Mus musculus) (Q61188 whole entry): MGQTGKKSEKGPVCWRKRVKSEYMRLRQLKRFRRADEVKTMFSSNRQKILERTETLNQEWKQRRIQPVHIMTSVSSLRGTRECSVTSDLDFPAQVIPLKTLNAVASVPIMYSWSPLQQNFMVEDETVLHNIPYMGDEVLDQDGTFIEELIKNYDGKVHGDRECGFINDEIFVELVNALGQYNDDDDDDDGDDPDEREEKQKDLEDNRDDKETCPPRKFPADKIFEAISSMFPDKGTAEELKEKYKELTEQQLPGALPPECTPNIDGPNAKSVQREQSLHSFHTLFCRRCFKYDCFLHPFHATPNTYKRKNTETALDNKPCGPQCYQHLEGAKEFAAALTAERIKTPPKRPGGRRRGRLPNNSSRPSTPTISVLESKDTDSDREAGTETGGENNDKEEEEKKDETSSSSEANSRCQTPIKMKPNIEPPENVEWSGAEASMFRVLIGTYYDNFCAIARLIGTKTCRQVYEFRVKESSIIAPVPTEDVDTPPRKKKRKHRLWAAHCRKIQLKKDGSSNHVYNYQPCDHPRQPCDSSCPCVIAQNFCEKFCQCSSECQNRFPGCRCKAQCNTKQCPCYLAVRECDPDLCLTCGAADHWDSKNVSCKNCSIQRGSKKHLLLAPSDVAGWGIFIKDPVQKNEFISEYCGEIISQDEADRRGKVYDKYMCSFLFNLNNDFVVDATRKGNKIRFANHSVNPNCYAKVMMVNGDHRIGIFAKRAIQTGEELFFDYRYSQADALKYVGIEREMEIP

Consider `CCCc1cc(C)[nH]c(=O)c1CNC(=O)c1cc(-c2ccnc(N3CCN(C)CC3)c2)cc2c1cnn2C(C)C`, for which the log2FC is 0.16 in [1]; -0.89 in assay [2]; 0.84 in [3]; -0.43 in assay [4]; 0.51 in [5]; 0.56 in assay [6]. Also, the log2FC in assay [7] was 0.51; in assay [8] it was 0.38; in assay [9], 0.64; in assay [10], 0.46; in assay [11], 1.19; in assay [12] it was -0.45. The log2FC in [13] is 0.23; in assay [14], 1.06; in assay [15], -0.42; in assay [16] it was 0.7.
Turning to `OC[C@H]1O[C@@H](n2cnc3cc(Cl)c(Cl)cc32)[C@H](O)[C@@H]1O`, the log2FC was 0.65 in assay [17]; -0.56 in assay [18]; -0.66 in [19]; -0.51 in assay [20]; -0.7 in assay [21]; -0.71 in assay [22]. Further, the values for the log2FC in assay [23] and in assay [24] were 0.46 and -0.56, respectively.

These data come from ChEMBL document CHEMBL5674883, “The Heterochromatin Landscape in Migrating Cells and the Importance of H3K27me3 for Associated Transcriptome Alterations” (Cells, 2018).
